# Laboratory results reported in ChEMBL document CHEMBL1124397, “A novel class of "GABAergic" agents: 1-aryl-3-(aminoalkylidene)oxindoles” (J Med Chem, 1989).
# How the values were obtained:
# [1] = system: Mus musculus; test: Ability to displace [3H]Flunitrazepam ([3H]FNP) binding to mouse brain after intraperitoneal administration at a dose 32uMl/kg, expressed as percent of control; format: functional
# Method in brief: (§1)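 Mice in groups of five received test compound or vehicle ip 1 h before 200 μCi/kg [3H]FNP iv and were killed 20 min later. Brains were homogenized in 40 volumes of ice-cold 50 mM Tris-HCl pH 7.7. Triplicate 1.0-mL samples were filtered on glass fiber, washed with cold buffer and counted. Bound FNP is given as % of vehicle-treated mice.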
# [2] = system: Mus musculus; test: Activity to antagonise mercaptopropionic acid (MPA) induced convulsions in mouse after subcutaneous administration; value ranges from 3.2-5.6; format: functional; details: sc
# Method in brief: (§2)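 Male Swiss CD mice (17–21 g), fasted 18 h, in groups of five. […] One hour later MPA 32 mg/kg ip. Protection meant no convulsions during 10 min of observation.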
# [3] = system: Mus musculus; test: Activity to antagonise cyclic GMP after administration of isoniazid in mouse brain; value ranges from 0.3-1; format: functional
# [4] = system: Mus musculus; test: Activity to antagonise mercaptopropionic acid (MPA) induced convulsions in mouse after intraperitoneal administration; format: functional; details: ip
# [5] = system: Mus musculus; test: Compound was tested for enhancement of [3H]flunitrazepam ([3H]-FNP) binding to mouse brain after intraperitoneal administration at a dose of 100uM/kg, expressed as percent of control; format: functional; method in brief: as §1
# [6] = system: Mus musculus; test: Compound was tested for enhancement of [3H]Flunitrazepam ([3H]-FNP) binding to mouse brain after intraperitoneal administration at a dose of 3.2uM/kg, expressed as percent of control; format: functional; method in brief: as §1
# [7] = system: Mus musculus; test: Compound was tested for enhancement of [3H]Flunitrazepam ([3H]FNP) binding to mouse brain after intraperitoneal administration at a dose of 32uM/kg, expressed as percent of control; format: functional; method in brief: as §1
# [8] = system: P23576; test: Administered at a dose 320 umol/kg intraperitoneally before [3H]Flunitrazepam ([3H]-FNP) in mouse brain expressed as percent of control; format: functional, tissue-based; method in brief: as §1
# P23576, sequence (P23576 whole entry): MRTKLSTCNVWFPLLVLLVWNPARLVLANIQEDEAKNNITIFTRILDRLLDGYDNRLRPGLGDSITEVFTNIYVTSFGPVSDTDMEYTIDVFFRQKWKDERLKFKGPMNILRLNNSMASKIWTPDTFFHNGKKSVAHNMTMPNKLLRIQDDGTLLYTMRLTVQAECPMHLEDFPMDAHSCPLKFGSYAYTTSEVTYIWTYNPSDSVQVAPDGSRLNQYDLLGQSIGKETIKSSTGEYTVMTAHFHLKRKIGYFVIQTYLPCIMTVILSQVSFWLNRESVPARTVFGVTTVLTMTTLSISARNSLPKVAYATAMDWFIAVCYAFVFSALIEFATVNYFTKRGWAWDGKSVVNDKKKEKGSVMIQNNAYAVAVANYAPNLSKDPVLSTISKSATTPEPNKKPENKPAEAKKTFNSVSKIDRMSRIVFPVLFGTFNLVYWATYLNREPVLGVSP
# [9] = (§3) Toxicity was measured in mouse by intraperitoneal administration; details: in vivo, ip
# Method in brief: (§4)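 Mouse LD50 in mg/kg after sc or ip dosing, by the route named in each line.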
# [10] = Toxicity measured in mouse by subcutaneous administration; format: organism-based; details: in vivo, sc; method in brief: as §4
# [11] = system: Mus musculus; test: Activity tested to antagonise cyclic GMP after administration of isoniazid in mouse brain; format: functional
# [12] = Toxicity was measured in mouse by intraperitoneal administration; value ranges from 3.2-10; details: in vivo, ip; method in brief: as §4
# [13] = system: Mus musculus; test: Activity to antagonise mercaptopropionic acid (MPA) induced convulsions in mouse after subcutaneous administration; format: functional; details: sc; method in brief: as §2
# [14] = system: Mus musculus; test: as §3; format: organism-based; details: in vivo, ip
# Method in brief: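 Mice were dosed intraperitoneally and observed for 7 days after drug administration to estimate the LD50.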
# [15] = Ability to displace [3H]flunitrazepam ([3H]-FNP) binding to mouse brain after intraperitoneal administration at a dose 320 umol/kg; format: functional, organism-based; details: at 320 µmol/kg
# Method in brief: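 Mice in groups of five got test agent or vehicle ip 1 h before iv [3H]FNP at 200 μCi/kg, then were killed 20 min later by cervical dislocation. Brains were frozen and homogenized in 40 volumes of ice-cold 50 mM Tris-HCl pH 7.7. Triplicate samples were filtered on glass fiber, washed with cold buffer and counted. Bound label is expressed as % of vehicle-treated mice.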
# [16] = target: GABA-A receptor; anion channel (Rattus norvegicus) (UniProt O09028+P15431+P18506+P18508+P19969+P20236+P23574+P23576+P28471+P28473+P30191+P62813+P63079+P63138+Q91ZM7+Q9ES14); test: Antagonism of mercaptopropionic acid (MPA) induced convulsions in mouse; format: functional, organism-based
# [17] = system: Mus musculus; test: Activity to antagonise cyclic GMP after administration of isoniazid in mouse brain; value ranges from 0.1-0.3; format: functional
# [18] = system: Mus musculus; test: Compound was tested for enhancement of [3H]Flunitrazepam ([3H]FNP) binding to mouse brain after intraperitoneal administration at a dose of 1000uM/kg, expressed as percent of control; format: functional
# Method in brief: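 Groups of five mice got the test compound or vehicle ip at the stated dose, 1 h (60 min) before iv [3H]FNP at 200 μCi/kg. Mice were killed by cervical dislocation 20 min after [3H]FNP. Brains were frozen, weighed and homogenized in 40 volumes ice-cold 50 mM Tris-HCl pH 7.7. Triplicate 1.0-mL samples were filtered on glass fiber and washed with cold buffer. Bound radioactivity was counted and expressed as % of vehicle-treated mice.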
# [19] = system: Mus musculus; test: Ability to displace [3H]Flunitrazepam ([3H]-FNP) binding to mouse brain after intraperitoneal administration at a dose […]; format: functional
# [20] = system: Mus musculus; test: Compound was tested for enhancement of [3H]Flunitrazepam ([3H]FNP) binding to mouse brain after intraperitoneal administration at a dose of 10 uM/kg, expressed as percent of control; format: functional; method in brief: as §1
# [21] = system: Mus musculus; test: Activity to antagonise mercaptopropionic acid (MPA) induced convulsions in mouse after subcutaneous administration; the value ranges from 32-100; format: functional; details: sc; method in brief: as §2
smiles,measurement,setting,value
COc1ccc(N2C(=O)/C(=C3/CCCN3C)c3ccccc32)cc1,Control,[1],103%
same,ED50,[2],5.6 mg/kg
same,ED50,[3],1 mg/kg
same,ED50,[4],~3.2 mg/kg
same,Control,[5],192%
same,Control,[6],105%
same,Control,[7],125%
same,Control,[8],211%
same,LD50,[9],> 320 mg/kg
same,LD50,[10],> 1000 mg/kg
NCc1cc(O)no1 [MUSCIMOL],ED50,[11],1.5 mg/kg
same,LD50,[12],3.2 mg/kg
same,LD50,[10],4.2 mg/kg
same,ED50,[13],0.7 mg/kg
CCCCNc1c(C(=O)OCC)c(C)nc2c1cnn2CC [TRACAZOLATE],ED50,[11],~3 mg/kg
same,ED50,[14],> 1000 mg/kg
same,ED50,[13],> 100 mg/kg
CN(C)/C=C1\C(=O)N(c2ccc(Cl)c(Cl)c2)c2ccccc21,[3H]flunitrazepam binding,[15],144%
same,ED50,[16],> 100 mg/kg
same,ED50,[17],0.1 mg/kg
CCCC(CCC)C(=O)[O-].[Na+] [VALPROATE SODIUM],ED50,[16],212 mg/kg
same,LD50,[9],> 1000 mg/kg
same,LD50,[10],> 1000 mg/kg
same,Control,[18],128%
CN1C(=O)CN=C(c2ccccc2)c2cc(Cl)ccc21 [DIAZEPAM],Control,[19],66%
same,ED50,[16],0.7 mg/kg
same,ED50,[11],< 0.9 mg/kg
CN1CCC/C1=C1/C(=O)N(c2cccc(Cl)c2)c2ccccc21,ED50,[16],> 100 mg/kg
same,ED50,[4],~3.2 mg/kg
same,Control,[5],132%
same,Control,[20],105%
same,Control,[7],105%
same,Control,[8],192%
same,LD50,[9],> 320 mg/kg
same,LD50,[10],> 1000 mg/kg
COc1cccc(N2C(=O)/C(=C3/CCCN3C)c3ccccc32)c1,ED50,[21],100 mg/kg
same,Control,[8],214%
